Compounds with a hit are over-represented: about 1.5% of the library has one in this group of screens.
GalR3 antagonist: GalR3 antagonists in HEK293 cells, primary screen, cell-based, fluorescence readout; inhibition, % at 3 µM; Galanin receptor type 3 (Homo sapiens), O60755; HEK293 GalR3-CNG cAMP membrane potential fluorescence; galR3 body fused to GalR1 C-terminus; AID 651719, 2012; actives 0.44% (n = 360,000);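 active = inhibition above the screen-wide average plus 3 SD, cut at about 13% in these data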;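 also: forskolin and galanin both at EC90 stimulate the cells; cAMP rise reported by CNG channel membrane potential dye signal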
Target sequence (O60755 1-299 limits assumed): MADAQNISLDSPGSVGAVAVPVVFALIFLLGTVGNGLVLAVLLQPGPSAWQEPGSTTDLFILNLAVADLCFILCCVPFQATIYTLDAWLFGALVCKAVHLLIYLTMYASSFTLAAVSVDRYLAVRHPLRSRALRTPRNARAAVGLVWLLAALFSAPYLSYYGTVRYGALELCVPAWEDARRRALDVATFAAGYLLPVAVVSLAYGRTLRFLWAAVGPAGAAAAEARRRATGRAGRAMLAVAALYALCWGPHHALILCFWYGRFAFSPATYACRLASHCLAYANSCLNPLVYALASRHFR
NR2E3 ag-1: NR2E3 agonists in two-hybrid cells, primary screen, cell-based, luminescence, CHO-S, Gal4-NCOR/VP16-NR2E3 | inhibition of corepressor binding, % at 3.98 µM | Photoreceptor-specific nuclear receptor (Homo sapiens), Q9Y5X4 | AID 602229, 2012 | actives 0.35% (n = 360,000) | luciferase;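 active = inhibition above the mean of all tested compounds plus 3 SD, cut at about 70% in these data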;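 also: higher means lower luciferase signal from less NR2E3 corepressor binding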
697 NFkB inh: inhibitors of PMA/ionomycin-induced NF-kB reporter, 697 cells, primary screen, B-cell NF-kB inhibitor project, cell-based, luminescence, uHTS | 697 B-cell NF-kB luciferase reporter, 16 h | AID 435022, 2010 | actives 0.33% (n = 330,000) | inhibition, % at 4 µM; in the data active = inhibition above about 35%
Jurkat NFkB inh: inhibitors of induced NF-kB luciferase reporter, primary screen, TCR NF-kB activation inhibitor project, cell-based, luminescence, uHTS | Jurkat, PMA/ionomycin-induced NF-kB luciferase reporter | inhibition, % at 4 µM | actives 0.53% (n = 330,000) | AID 435003, 2010; in the data active = inhibition above about 50%
NR2E3 ag-2: inhibitors of NR2E3-RetCOR corepressor binding, primary screen, NR2E3 agonist project, biochemical, TR-FRET, GST-NR2E3, biotin-RetCOR. AID 2300, 2010. 1536-well. inhibition of corepressor binding, % at 4.78 µM. actives 0.12% (n = 320,000). Photoreceptor-specific nuclear receptor (Homo sapiens), Q9Y5X4;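 active = percent inhibition above the cutoff of mean plus 3 SD of all tested compounds, set per screening campaign, cut at about 20% in these data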
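System: GST-tagged NR2E3 plus biotinylated RetCOR corepressor; Amount: 1.35 nM GST-tagged NR2E3 final; Dosing: single nominal compound dose of 4.8 µM; Schedule: 5 h incubation at 4 °C; Technique: TR-FRET with europium anti-GST and streptavidin-D2, 340 nm excitation; Controls: biotin wells as high control, 0.6% DMSO wells as low control.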
JMJD2C inh: inhibitors of GASC-1 histone demethylase, primary screen, biochemical, fluorescence, DELFIA europium; Lysine-specific demethylase 4C (Homo sapiens), Q9H3R0; GST-JMJD2C(1-420) H3K9me3 demethylation; inhibition, % at 2.35 µM; actives 0.069% (n = 330,000); AID 2099, 2009;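 active = more than half of a compound's replicate wells show inhibition beyond 50%, single wells judged on their own value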;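 also: signal counts dimethyl H3K9 product captured on neutravidin plate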
697 NFkB conf: PMA/ionomycin-induced NF-kB reporter inhibitors, 697 retest, confirmation, B-cell NF-kB inhibitor project, cell-based, luminescence, single concentration. shares compounds with 697 NFkB inh. 697 B-cell NF-kB luciferase, 16 h. inhibition, % at 4 µM. actives 35% (n = 2,000). AID 449746, 2010; in the data active = inhibition mostly above about 28%, no sharp cut-off; inactive = mostly below about 22%
NR2E3 ag confirm: NR2E3 agonist confirmation in cells, cell-based, luminescence, CHO-S two-hybrid | inhibition, % at 3.98 µM | actives 51% (n = 2,300) | CHO-S mammalian two-hybrid NR2E3-NCOR, luciferase luminescence | shares compounds with NR2E3 ag-1;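 active = average inhibition above a cutoff equal to the mean inhibition of all tested compounds plus one SD, cut at about 70% in these data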
GAL4-VP16 luc: GAL4-VP16 reporter modulators, confirmation, counter-screen for NR2E3 agonist project, cell-based, luminescence, CHO-S, high throughput; shares compounds with NR2E3 ag-1; CHO-S GAL4-VP16 luciferase reporter; inhibition, % at 3.98 µM; actives 29% (n = 2,300); AID 624379, 2012;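 active = mean inhibition above a cutoff equal to the average over all tested compounds plus one standard deviation, cut at about 70% in these data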;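 also: luciferase from a UAS reporter driven by GAL4-VP16 transactivation; higher means less reporter light so more repression of VP16 activity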
Numbers stand for hits; 0 = inactive; - = no result given.

SMILES | GalR3 antagonist | NR2E3 ag-1 | 697 NFkB inh | Jurkat NFkB inh | NR2E3 ag-2 | JMJD2C inh | 697 NFkB conf | NR2E3 ag confirm | GAL4-VP16 luc
O=C1N/C(=C\c2ccc(O)cc2)C(O)=C1C=NCc1ccccc1 | 0 | 0 | 37.3 | 0 | 0 | 0 | 0 | 72.8 | 0
Cc1c(/C=N/NC(=O)c2cccs2)c2ccccc2n1Cc1ccccc1Cl | 0 | 0 | 0 | 0 | 0 | 0 | 0 | - | -
Cc1cc(C)c(S(=O)(=O)NCc2ccncc2)c(C)c1 | 94.4 | 0 | 58.0 | 0 | 0 | 0 | 41.0 | 88.3 | 76.5
COc1cccc(/C=N/Nc2nnc3c(n2)[nH]c2ccccc23)c1OC | 0 | 0 | 0 | 0 | 0 | 0 | - | - | -
CCOC(=O)C(=O)NNc1ccc(C)cc1 | 0 | 0 | 0 | 0 | 0 | 0 | - | 0 | 0
CC(C)(C)c1ccc(-c2noc(CCC(N)=O)n2)cc1 | 0 | 79.9 | 93.0 | 0 | 0 | 0 | 93.9 | 77.8 | 77.4
CCOc1ccc(-c2nc(CSCC(=O)NC3CC3)c(C)o2)cc1 | - | 109.1 | 98.6 | 0 | 0 | 0 | 79.2 | 94.7 | 94.5
CNC(=O)CCc1nc(-c2ccc(C(C)(C)C)cc2)no1 | 0 | 0 | 84.3 | 0 | 0 | 0 | 72.2 | 71.1 | 76.5
COCCNC(=O)CSCc1nc(-c2ccc(SC)cc2)oc1C | 0 | 92.1 | 83.7 | 0 | 0 | 0 | 72.4 | 84.6 | 86.2
O=C(Nc1ccccc1C(=O)Nc1nnc(C(F)(F)F)s1)c1ccccc1 | 0 | 72.0 | 96.2 | 0 | 0 | 0 | 93.5 | 99.3 | 93.5
O=C(CSc1nnc(-c2cccc(Br)c2)o1)N1CCNC1=O | 0 | 0 | 0 | 0 | - | 0 | - | - | -
CC(C)(C)c1ccc(-c2noc(CCC(=O)NCC3CCCO3)n2)cc1 (configuration not stated) | 0 | 83.0 | 95.9 | 0 | 0 | 0 | 87.5 | 72.6 | 0
O=C(NCc1ccccc1)C(C1CC1)n1c(=O)c(-c2ccco2)nc2ccccc21 (configuration not stated) | 0 | - | - | - | - | - | - | - | -
CC(C)(C)c1ccc(-c2noc(CCC(=O)Nc3cccnc3)n2)cc1 | 0 | 83.7 | 90.8 | 0 | 0 | 0 | 91.3 | 75.1 | 79.2
CC(=O)c1ccc(N=Nc2ccc(C)cc2)cc1 | 0 | 0 | 0 | 0 | - | 0 | 0 | - | -
O=C1c2cccc([N+](=O)[O-])c2C(=O)N1c1cccnc1 | 0 | 0 | 0 | 0 | 0 | 0 | - | - | -
COc1ccccc1NC(=O)CSc1nnc(-c2ccncc2)o1 | 0 | 0 | 0 | 0 | 0 | 0 | - | - | -
NC(=O)CSc1nc(N)c2c3c(sc2n1)CCCCC3 | 0 | 0 | 0 | 0 | 0 | 0 | - | - | -
O=C(N/N=C/c1ccc([N+](=O)[O-])s1)c1ccncc1 | - | 0 | 0 | 0 | 0 | 0 | - | - | -
CCOc1ccc(-c2nc(CSCC(=O)NCc3ccco3)c(C)o2)cc1 | 0 | 100.0 | 98.7 | 0 | 0 | 0 | 98.7 | 93.1 | 94.5
Cc1occc1C(=O)Nc1nnc(C(F)(F)F)s1 | 0 | 0 | 0 | 0 | 0 | 0 | - | - | -
